In PMC3580291 (Cell Calcium, 2013):
Where two headings read alike, the source gives them in different places.

Assays:
[1] = test system: RBL mast cells; settings: read-out: IC50 on RBL mast cells; cited from earlier work
[2] = biological target: STIM1/Orai1 currents (Homo sapiens, UniProt Q96D31); assay: whole-cell patch-clamp of STIM1-mediated Orai1 currents in HEK293 cells; format: cell-based; settings: for inhibition of maximally activated STIM1/Orai1 currents: whole cell inward current at −74 mV, HEK293; for kinetics of Orai1 current inhibition, slower than La^3+: relative to La^3+; for recovery of Orai1 currents upon wash-out: after full block by 10 μM, 4–5 min wash-out with 10 mM Ca^2+ solution
Chain of STIM1/Orai1 currents (Q96D31 whole entry): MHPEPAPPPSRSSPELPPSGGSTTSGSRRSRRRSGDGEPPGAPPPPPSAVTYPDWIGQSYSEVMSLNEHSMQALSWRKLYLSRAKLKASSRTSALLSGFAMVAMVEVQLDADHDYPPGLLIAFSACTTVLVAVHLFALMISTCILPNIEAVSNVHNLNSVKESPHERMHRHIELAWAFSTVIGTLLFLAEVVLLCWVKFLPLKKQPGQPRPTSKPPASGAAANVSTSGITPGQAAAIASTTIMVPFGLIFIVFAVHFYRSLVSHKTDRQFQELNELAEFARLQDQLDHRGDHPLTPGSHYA
Chain of STIM1/Orai1 currents (Q13586 23-685 partner): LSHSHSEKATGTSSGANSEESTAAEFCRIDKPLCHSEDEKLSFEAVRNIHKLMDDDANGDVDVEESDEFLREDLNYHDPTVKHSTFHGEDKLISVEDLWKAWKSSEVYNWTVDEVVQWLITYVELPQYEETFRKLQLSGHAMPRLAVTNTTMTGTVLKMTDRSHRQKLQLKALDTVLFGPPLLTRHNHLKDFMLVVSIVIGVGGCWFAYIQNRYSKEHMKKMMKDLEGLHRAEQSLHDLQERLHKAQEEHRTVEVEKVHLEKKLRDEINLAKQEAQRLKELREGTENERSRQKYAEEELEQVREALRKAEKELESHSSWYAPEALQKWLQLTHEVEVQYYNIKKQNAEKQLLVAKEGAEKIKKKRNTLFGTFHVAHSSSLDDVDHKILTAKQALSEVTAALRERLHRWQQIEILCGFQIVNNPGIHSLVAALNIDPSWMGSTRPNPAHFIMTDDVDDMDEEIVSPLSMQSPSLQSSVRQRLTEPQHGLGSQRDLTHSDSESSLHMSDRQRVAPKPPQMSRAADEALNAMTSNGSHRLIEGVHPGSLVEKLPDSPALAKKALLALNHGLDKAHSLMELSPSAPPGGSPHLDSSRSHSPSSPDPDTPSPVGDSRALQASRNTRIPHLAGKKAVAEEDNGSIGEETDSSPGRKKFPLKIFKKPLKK
In short: (§1)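 HEK293 cells transfected with CFP-STIM1 plus YFP-Orai construct and recorded 24 h later. Whole-cell patch clamp at 20–24 °C with passive store depletion via a pipette containing (mM) 145 Cs methanesulfonate, 20 EGTA, 3.5 MgCl2, 8 NaCl, 10 HEPES, pH 7.2. Bath contained 10 mM CaCl2, pH 7.4. Ramps from −90 to +90 mV over 1 s, every 5 s, from 0 mV holding. Inward current taken at −74 mV. Leak correction used the initial trace or post-10 μM La3+ trace.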

[3] = biological target: STIM1/Orai3 currents (Homo sapiens, UniProt Q9BRQ5); assay: whole-cell patch-clamp of STIM1-mediated Orai3 currents in HEK293 cells; format: cell-based; settings: for inhibition of maximally activated STIM1/Orai3 currents: 10 μM, whole cell inward current at −74 mV, HEK293; for recovery of Orai3 currents upon wash-out: after full block by 10 μM, 4–5 min wash-out with 10 mM Ca^2+ solution
In short: as §1

[4] = test system: STIM1 clustering in smooth muscle cells; settings: cited from earlier work
[5] = test system: human lung mast cells; settings: 3 μM; cited from earlier work
[6] = biological target: CaV1.2 (L-type) (Homo sapiens, UniProt Q13936); assay: selectivity profile, over-expressed ion channel; format: cell-based; settings: Activity (IC50), antagonistic action; Human CaV1.2 (L-type)
[7] = biological target: STIM1/Orai1 E106D (Homo sapiens, UniProt Q96D31, E106D); assay: whole-cell patch-clamp of STIM1-activated Orai1 E106D pore mutant currents; format: cell-based
Chain of STIM1/Orai1 E106D (Q96D31 whole entry E106D): as the sequence (Q96D31 whole entry) above, with E106D counted along it
Chain of STIM1/Orai1 E106D (Q13586 23-685 partner): as the sequence (Q13586 23-685 partner) above
In short: as §1

[8] = biological target: STIM1/Orai1 D110/112/114A (Homo sapiens, UniProt Q96D31, D110A/D112A/D114A); format: cell-based; settings: 10 μM
[9] = biological target: CFP-STIM1/YFP-STIM1 oligomerization (Homo sapiens, UniProt Q13586); assay: confocal FRET microscopy of STIM1 oligomerization; format: cell-based; settings: 10 μM applied 5 min before store-depletion with 2 μM thapsigargin
Chain of CFP-STIM1/YFP-STIM1 oligomerization (Q13586 23-685): as the sequence (Q13586 23-685 partner) above
Chain of CFP-STIM1/YFP-STIM1 oligomerization (Q13586 23-685): as the sequence (Q13586 23-685 partner) above
In short: (§2)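 HEK293 cells transfected with CFP/YFP-tagged STIM1 and/or Orai1 and imaged 24 h later by confocal FRET microscopy with 457/488/514 nm laser lines. CFP, FRET and YFP images used about 900–1500 ms illumination. Crosstalk and cross-excitation factors were set per construct daily. Pixelwise corrected FRET (NFRET) was computed after background subtraction, limited to CFP:YFP molar ratio 1:10–10:1. Data given as mean ± S.E.M.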

[10] = biological target: L-type Ca^2+ channels (Homo sapiens, UniProt Q13936); assay: whole-cell patch-clamp of L-type Ca2+ channel expressing HEK293 cells; format: cell-based; settings: 10 μM
Chain of L-type Ca^2+ channels (Q13936 1-2138 isoform Q13936-20): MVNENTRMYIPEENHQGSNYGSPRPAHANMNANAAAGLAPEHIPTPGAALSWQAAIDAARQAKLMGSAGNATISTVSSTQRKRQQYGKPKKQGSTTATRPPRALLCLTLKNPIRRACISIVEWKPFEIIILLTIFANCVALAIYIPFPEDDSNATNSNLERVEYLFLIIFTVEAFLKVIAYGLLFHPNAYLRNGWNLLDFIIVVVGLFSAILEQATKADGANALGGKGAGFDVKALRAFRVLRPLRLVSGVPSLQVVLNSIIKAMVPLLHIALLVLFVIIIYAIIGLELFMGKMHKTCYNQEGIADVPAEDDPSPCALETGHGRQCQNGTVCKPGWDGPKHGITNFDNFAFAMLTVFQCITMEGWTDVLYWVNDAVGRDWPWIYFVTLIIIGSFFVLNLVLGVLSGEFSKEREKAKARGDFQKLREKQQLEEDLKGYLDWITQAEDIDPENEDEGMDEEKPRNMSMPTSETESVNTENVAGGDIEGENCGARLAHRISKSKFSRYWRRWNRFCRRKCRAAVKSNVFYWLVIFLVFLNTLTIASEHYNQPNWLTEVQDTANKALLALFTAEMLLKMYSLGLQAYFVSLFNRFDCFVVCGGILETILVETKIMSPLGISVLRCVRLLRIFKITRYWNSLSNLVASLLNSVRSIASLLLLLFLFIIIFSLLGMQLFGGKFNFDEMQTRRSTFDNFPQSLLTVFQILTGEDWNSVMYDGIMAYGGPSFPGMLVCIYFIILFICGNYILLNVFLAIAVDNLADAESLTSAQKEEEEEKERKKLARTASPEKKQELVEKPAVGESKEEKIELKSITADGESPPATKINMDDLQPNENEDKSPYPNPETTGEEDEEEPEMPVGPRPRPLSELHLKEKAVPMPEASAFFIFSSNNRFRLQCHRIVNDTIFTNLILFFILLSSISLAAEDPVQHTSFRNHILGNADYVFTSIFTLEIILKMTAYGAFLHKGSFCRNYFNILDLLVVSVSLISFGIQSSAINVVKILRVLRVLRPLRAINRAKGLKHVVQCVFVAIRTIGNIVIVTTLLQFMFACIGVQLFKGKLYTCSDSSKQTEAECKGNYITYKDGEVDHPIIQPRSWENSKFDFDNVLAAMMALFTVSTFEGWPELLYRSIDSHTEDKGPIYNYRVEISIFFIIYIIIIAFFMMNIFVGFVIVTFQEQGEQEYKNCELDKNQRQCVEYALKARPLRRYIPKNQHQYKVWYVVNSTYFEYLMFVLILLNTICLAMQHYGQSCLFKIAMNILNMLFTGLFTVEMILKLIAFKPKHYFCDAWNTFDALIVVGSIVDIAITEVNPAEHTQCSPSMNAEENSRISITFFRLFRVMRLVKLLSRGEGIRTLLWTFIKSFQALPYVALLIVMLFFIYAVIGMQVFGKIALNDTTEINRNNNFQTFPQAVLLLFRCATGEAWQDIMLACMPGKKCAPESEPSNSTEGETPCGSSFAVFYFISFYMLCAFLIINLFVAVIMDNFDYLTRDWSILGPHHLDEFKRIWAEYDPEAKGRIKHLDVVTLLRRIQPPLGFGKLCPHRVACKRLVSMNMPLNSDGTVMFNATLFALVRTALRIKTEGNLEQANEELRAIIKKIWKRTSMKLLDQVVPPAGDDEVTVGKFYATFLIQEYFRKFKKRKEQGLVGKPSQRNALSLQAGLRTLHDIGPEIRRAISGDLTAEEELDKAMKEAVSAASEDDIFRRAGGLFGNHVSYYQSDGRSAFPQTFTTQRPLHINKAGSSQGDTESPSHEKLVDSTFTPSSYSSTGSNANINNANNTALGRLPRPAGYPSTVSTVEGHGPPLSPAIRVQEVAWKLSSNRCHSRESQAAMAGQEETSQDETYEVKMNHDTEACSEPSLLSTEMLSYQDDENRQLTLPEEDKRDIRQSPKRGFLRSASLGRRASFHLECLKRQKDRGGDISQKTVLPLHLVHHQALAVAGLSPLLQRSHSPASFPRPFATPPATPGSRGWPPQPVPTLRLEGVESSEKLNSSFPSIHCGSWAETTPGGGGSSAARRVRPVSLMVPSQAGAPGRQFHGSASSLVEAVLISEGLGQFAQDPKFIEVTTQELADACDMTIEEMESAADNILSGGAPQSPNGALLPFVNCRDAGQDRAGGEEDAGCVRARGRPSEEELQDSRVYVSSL
Chain of L-type Ca^2+ channels (Q08289 whole entry partner): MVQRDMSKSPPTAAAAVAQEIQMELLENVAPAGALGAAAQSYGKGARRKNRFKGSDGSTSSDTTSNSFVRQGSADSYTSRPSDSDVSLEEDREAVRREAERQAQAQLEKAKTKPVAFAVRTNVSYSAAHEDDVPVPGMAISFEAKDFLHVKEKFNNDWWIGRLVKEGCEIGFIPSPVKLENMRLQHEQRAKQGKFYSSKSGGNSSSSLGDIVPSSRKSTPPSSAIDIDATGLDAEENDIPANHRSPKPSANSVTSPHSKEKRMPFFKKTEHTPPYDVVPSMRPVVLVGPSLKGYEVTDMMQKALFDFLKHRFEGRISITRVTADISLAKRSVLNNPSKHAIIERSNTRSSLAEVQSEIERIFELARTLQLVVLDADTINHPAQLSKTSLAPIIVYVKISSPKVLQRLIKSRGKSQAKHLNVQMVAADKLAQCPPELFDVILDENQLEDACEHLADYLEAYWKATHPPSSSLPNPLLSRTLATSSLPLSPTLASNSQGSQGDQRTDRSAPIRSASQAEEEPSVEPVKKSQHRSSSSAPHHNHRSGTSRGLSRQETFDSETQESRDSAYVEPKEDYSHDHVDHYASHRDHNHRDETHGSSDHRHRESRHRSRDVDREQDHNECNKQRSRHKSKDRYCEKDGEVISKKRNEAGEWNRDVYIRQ
Chain of L-type Ca^2+ channels (P54289 25-1103 partner): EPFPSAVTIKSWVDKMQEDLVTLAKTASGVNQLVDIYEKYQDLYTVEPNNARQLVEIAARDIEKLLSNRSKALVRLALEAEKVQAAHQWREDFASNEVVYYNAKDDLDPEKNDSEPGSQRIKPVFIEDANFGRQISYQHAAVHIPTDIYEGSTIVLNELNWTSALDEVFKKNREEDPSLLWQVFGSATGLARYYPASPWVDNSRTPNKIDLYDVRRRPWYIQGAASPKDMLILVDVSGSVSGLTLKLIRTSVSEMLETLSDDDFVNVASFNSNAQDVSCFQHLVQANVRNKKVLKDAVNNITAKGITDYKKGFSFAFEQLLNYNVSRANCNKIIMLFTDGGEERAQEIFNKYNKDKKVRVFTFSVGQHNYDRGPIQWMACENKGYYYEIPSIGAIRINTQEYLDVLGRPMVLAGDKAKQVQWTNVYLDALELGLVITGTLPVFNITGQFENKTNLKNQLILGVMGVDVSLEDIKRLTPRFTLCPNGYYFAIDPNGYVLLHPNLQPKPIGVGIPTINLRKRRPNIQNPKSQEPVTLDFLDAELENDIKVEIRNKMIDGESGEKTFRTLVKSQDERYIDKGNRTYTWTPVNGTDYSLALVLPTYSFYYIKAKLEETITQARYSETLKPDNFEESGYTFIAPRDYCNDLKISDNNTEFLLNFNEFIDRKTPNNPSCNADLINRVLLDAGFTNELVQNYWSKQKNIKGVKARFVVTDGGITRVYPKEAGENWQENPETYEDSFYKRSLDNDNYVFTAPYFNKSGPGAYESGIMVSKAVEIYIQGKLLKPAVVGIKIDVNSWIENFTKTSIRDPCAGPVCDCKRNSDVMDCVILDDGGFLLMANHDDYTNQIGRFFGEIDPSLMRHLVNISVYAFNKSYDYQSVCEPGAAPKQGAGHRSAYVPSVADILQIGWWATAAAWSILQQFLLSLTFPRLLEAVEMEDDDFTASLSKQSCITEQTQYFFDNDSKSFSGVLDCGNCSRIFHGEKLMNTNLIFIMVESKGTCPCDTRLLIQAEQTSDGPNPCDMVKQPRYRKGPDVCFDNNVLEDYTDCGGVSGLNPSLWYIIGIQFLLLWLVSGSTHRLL

[11] = biological target: rat-TRPV6 channels (Rattus norvegicus, UniProt Q9R186); assay: whole-cell patch-clamp of TRPV6 expressing HEK293 cells; format: cell-based; settings: 10 μM, −74 mV
[12] = biological target: STIM1-CFP/Orai1-YFP interaction (Homo sapiens, UniProt Q13586+Q96D31); assay: confocal FRET microscopy of STIM1/Orai1 coupling; format: cell-based; settings: 10 μM after store-depletion by thapsigargin; HEK cells
Chain of STIM1-CFP/Orai1-YFP interaction (Q96D31 whole entry): as the sequence (Q96D31 whole entry) above
Chain of STIM1-CFP/Orai1-YFP interaction (Q13586 23-685): as the sequence (Q13586 23-685 partner) above
In short: as §2

[13] = biological target: 2-APB stimulated Orai3 currents (Homo sapiens, UniProt Q9BRQ5); assay: whole-cell patch-clamp of 2-APB stimulated Orai3 currents; format: cell-based
[14] = test system: endogenous CRAC channels of RBL-2H3 cells; assay: whole-cell patch-clamp of endogenous CRAC currents in RBL-2H3 cells; format: cell-based, rat; settings: 10 μM; passive store-depletion; −74 mV
In short: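 RBL-2H3 cells grown in RPMI 1640 with 10% FBS, 1% penicillin–streptomycin and 1% L-glutamine at 37 °C, 5% CO2. Endogenous CRAC current activated by passive store depletion (20 mM EGTA pipette) in whole-cell mode. Inward current at −74 mV followed during perfusion of 10 μM test compound, with 10 μM La3+ as reference.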

[15] = test system: HEK293 cells; format: cell-based
[16] = test system: Orai3; settings: cited from earlier work
[17] = test system: CRAC currents; settings: cited from earlier work
[18] = test system: Orai2; settings: high concentrations (50 μM), compared with Orai1; cited from earlier work
[19] = test system: Orai1 currents; settings: cited from earlier work
[20] = test system: CRAC/SOC currents in RBL cells; settings: 30 μM; cited from earlier work
[21] = test system: interleukin-2 (IL-2) production in lymphocytes; settings: cited from earlier work

Question: For `COc1ccc(OC)c(-c2ccc(NC(=O)c3ccncc3F)cc2)c1` [Synta-66, N-(2′,5′-dimethoxy-[1,1′-biphenyl]-4-yl)-3-fluoroisonicotinamide, reference compound], which IC50 [1] is on record?
Answer: 1 to 3 µM

Question: And the “inhibition of maximally activated STIM1/Orai1 currents” value ([2]; 10 μM)?
Answer: reduced Orai1 currents

Question: And the “inhibition of maximally activated STIM1/Orai3 currents” value [3]?
Answer: inhibited Orai3 currents at a similar rate to the GSK compounds

Question: What about the “interference with STIM1 clustering” value [4] of the same compound?
Answer: does not interfere with STIM1 clustering

Question: Which results are given for `O=C(Nc1ccn(Cc2ccccc2Oc2ccccc2)n1)c1c(F)cccc1F` [GSK-5503A, 2,6-difluoro-N-(1-(2-phenoxybenzyl)-1H-pyrazol-3-yl)benzamide]?
Answer: kinetics of Orai1 current inhibition, slower than La^3+ ([2]; 10 μM): 2.5 fold; inhibition of maximally activated STIM1/Orai1 currents ([2]; 10 μM): complete Orai1 current inhibition; recovery of Orai1 currents upon wash-out [2]: not readily reversible; inhibition of maximally activated STIM1/Orai3 currents [3]: fully inhibited; recovery of Orai3 currents upon wash-out [3]: not readily reversible

Question: Which results are given for `O=C(Nc1ccn(Cc2ccc(O)cc2C(F)(F)F)n1)c1c(F)cccc1F` [GSK-7975A, 2,6-difluoro-N-(1-(4-hydroxy-2-(trifluoromethyl)benzyl)-1H-pyrazol-3-yl)benzamide]?
Answer: Ca^2+ influx in human lung mast cells [5]: significantly reduced; release of inflammatory mediators from human lung mast cells [5]: significantly reduced; IC50 [6]: ~8 µM; inhibition of STIM1-activated Orai1 E106D currents ([7]; 10 μM): no inhibition; inhibition of STIM1-mediated Orai1 E106D currents ([7]; 100 μM): substantially but not fully restored the inhibitory effect; inhibition of STIM1-activated Orai1 D110/112/114A currents [8]: substantial inhibition almost comparable to that of wild-type Orai1; effect on FRET increase (STIM1 oligomerization) upon store-depletion [9]: unaffected; inhibition of L-type Ca^2+ channel currents [10]: moderate inhibition; inhibition of TRPV6 currents [11]: completely inhibited; effect on FRET plateau representing STIM1/Orai1 interaction [12]: did not significantly alter; Hill coefficient, inhibition of Orai1 currents [2]: ~1; effect on Ca^2+-induced fast inactivation of STIM1/Orai1 ([2]; 3 μM (Suppl. Fig. 1)): did not significantly increase inactivation; inhibition of CRAC currents upon intracellular application ([2]; 10 μM intracellular application, data not shown): slight inhibition; inhibition of STIM1/Orai1 monovalent currents in divalent free (DVF) solution ([2]; 10 μM, Na^+ as main charge carrier): fully blocked; kinetics of Orai1 current inhibition, slower than La^3+ ([2]; 10 μM): 2.5 fold; inhibition of maximally activated STIM1/Orai1 currents ([2]; 10 μM): complete Orai1 current inhibition; recovery of Orai1 currents upon wash-out [2]: not readily reversible; inhibition of maximally 2-APB stimulated Orai3 currents ([13]; 10 μM, 75 μM 2-APB): totally ineffective; inhibition of maximally 2-APB activated Orai3 currents ([13]; 100 μM): full inhibition; inhibition at 50 µM ([13]; read-out: inhibition of maximally 2-APB activated Orai3 currents): 50%; inhibition of RBL CRAC currents [14]: fully blocked; amount of Ca^2+ released from ER stores ([15]; 10 μM pre-incubation, stimulation by carbachol (CCH) or BHQ): not markedly altered; inhibition of endogenous store-operated Ca^2+ entry of HEK293 cells ([15]; pre-incubation with 10 μM, Fura-2): substantially inhibited; Hill coefficient, inhibition of Orai3 currents [3]: ~1; inhibition of maximally activated STIM1/Orai3 currents [3]: fully inhibited; recovery of Orai3 currents upon wash-out [3]: not readily reversible

Question: Which “effect on Orai3 currents” value ([16]; 75 μM, independent of STIM1) does the source give for `NCCOB(c1ccccc1)c1ccccc1` [2-APB, 2-aminoethoxydiphenylborate] here?
Answer: robust current stimulation

Question: And the “effect on over-expressed Orai3” value [16]?
Answer: robustly stimulated

Question: What about the “effect on CRAC currents” value ([17]; concentrations higher than 10 μM) of the same compound?
Answer: completely blocked

Question: What about the “effect on CRAC currents” value ([17]; low concentrations (1–5 μM)) of the same compound?
Answer: enhanced

Question: And the “effect on over-expressed Orai2” value [18]?
Answer: less sensitive

Question: What about the “effect on over-expressed Orai1” value ([19]; high concentrations (50 μM)) of the same compound?
Answer: robust block

Question: And the “effect on Orai1 currents” value ([19]; higher concentrations (>40 μM))?
Answer: inhibit

Question: What about the “effect on Orai1 currents” value ([19]; low concentrations (5 μM)) of the same compound?
Answer: enhance

Question: And the “effect on STIM1/Orai1 currents” value ([2]; 75 μM)?
Answer: transient stimulation followed by a complete inhibition

Question: Which “time to full blockade of STIM1-activated Orai1 currents” value ([2]; 10 μM (Fig. 2B)) does the source give for `CC/C(=C(/CC)c1ccc(O)cc1)c1ccc(O)cc1` [DES, diethylstilbestrol, reference compound] here?
Answer: ≤ 50 s

Question: What about the “inhibition of maximally activated STIM1/Orai1 currents” value ([2]; 10 μM) of the same compound?
Answer: full and rapid blockade

Question: What about the “block of CRAC/SOC currents in RBL cells” value [20] of the same compound?
Answer: effective block

Question: With `[La+3]` [La^3+, reference compound] as the compound, how does the “inhibition of L-type Ca^2+ channel currents” value [10] read?
Answer: fully blocked

Question: What about the “inhibition of TRPV6 currents” value [11] of the same compound?
Answer: fully blocked

Question: And the “inhibition of maximally activated STIM1/Orai1 currents” value ([2]; 10 μM)?
Answer: complete inhibition

Question: For `Cc1nnsc1C(=O)Nc1ccc(-n2nc(C(F)(F)F)cc2C(F)(F)F)cc1` [BTP2], which “effect on interleukin-2 (IL-2) production in lymphocytes” value [21] is on record?
Answer: potently blocks
